In the library only some 2.2% were active in any assay of this set; here they are far more common.
CXCR6 inh: CXCR6 receptor inhibitors, primary screen, cell-based, beta-arrestin, luminescence, CHO-K1 PathHunter, 1536-well; C-X-C chemokine receptor type 6 (Homo sapiens), O00574; inhibition, % at 20 µM; 360,000 compounds, 0.36% hits; AID 602244, 2012; in the data active = inhibition above about 34%, passing the limit was not always enough;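 also: antagonist mode with CXCL16 agonist at 10 nM final; 0% = 10 nM CXCL16 with DMSO and 100% = unstimulated wells without agonist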
APJ antagonist: antagonists of human apelin receptor APJ, primary screen, CHO-K1 cells, beta-arrestin complementation, luminescence; P35414; inhibition, % at 20 µM; 330,000 compounds, 0.32% hits; AID 2521, 2010;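 active = inhibition above about 40% at 20 µM, limit read from the data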;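 also: cells challenged with 10 nM apelin-13 agonist together with compound; plate controls were apelin-13 plus DMSO wells for no effect and DMSO wells lacking apelin-13 for full effect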
CCR6 antagonist: CCR6 receptor antagonists, primary screen, cell-based, CHO-K1, luminescence, beta-arrestin, uHTS; 340,000 compounds, 0.49% hits; inhibition, % at 20 µM; C-C chemokine receptor type 6 (Homo sapiens), P51684; CHO-K1 CCR6 PathHunter beta-arrestin, CCL20-stimulated;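 active = compounds whose inhibition of the agonist-driven luminescence signal at 20 µM reaches about 50%, limit read from the data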;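 also: cells stimulated with CCL20 at 14 nM final; plate controls were DMSO with CCL20 for no effect and DMSO without agonist for full effect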
HTR2A ag: mouse Htr2a agonists via beta-arrestin recruitment, primary screen, cell-based, luminescence; CHO-K1 mHTR2A beta-arrestin complementation; percent of 30 µM serotonin response; AID 624169, 2012; activation, % at 7.6 µM; 360,000 compounds, 0.66% hits; 5-hydroxytryptamine receptor 2A (Mus musculus), P35363;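 active = activation above a run cutoff, the mean activation of all tested compounds plus 3 SD, cut at about 14% in these data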;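 also: 0% = plate median of compound wells and 100% = 30 µM serotonin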
Target sequence (P35363 whole entry, looked up): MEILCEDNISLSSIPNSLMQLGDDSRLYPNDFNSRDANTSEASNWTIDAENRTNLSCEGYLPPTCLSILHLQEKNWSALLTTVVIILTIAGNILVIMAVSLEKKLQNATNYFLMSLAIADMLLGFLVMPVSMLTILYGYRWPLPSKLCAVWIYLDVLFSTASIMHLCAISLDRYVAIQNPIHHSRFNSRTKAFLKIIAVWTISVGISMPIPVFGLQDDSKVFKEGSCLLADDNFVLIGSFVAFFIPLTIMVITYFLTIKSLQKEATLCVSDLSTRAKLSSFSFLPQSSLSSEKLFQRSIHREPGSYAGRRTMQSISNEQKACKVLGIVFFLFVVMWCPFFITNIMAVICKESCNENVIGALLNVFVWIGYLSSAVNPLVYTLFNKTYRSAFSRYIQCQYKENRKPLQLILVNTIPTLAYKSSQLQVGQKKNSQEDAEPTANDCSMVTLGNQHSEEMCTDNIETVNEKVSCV
APJ agonist: agonists of human apelin receptor APJ, primary screen, CHO-K1 cells, PathHunter beta-arrestin, luminescence | 330,000 compounds, 0.11% hits | P35414 | activation, % at 20 µM | 0% DMSO wells, 100% apelin;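 active = activation more than six SD over the plate average, tested at 20 µM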;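 also: 0% = DMSO alone and 100% = apelin-13 at 10 nM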
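system = engineered CHO-K1 APJ arrestin reporter cells | input = 1000 cells per well | timing = overnight seeding, 90 min compound at 25 °C, 1 h detection | measured by = enzyme-fragment complementation luminescence | read-out = beta-arrestin recruitment to APJ as agonist activity, luminescent signal | control set = negative DMSO alone, positive Apelin-13 at 10 nM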
EBI2 block: EBI2 receptor antagonists, beta-arrestin recruitment, primary screen, cell-based, luminescence, 7a,25-OHC stimulation, uHTS. G-protein coupled receptor 183 (Homo sapiens), P32249. 7a,25-OHC stimulated. inhibition, % at 5 µM. 360,000 compounds, 0.81% hits. AID 651636, 2012; in the data active = inhibition above about 38%;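 also: enzyme fragment complementation signal reports receptor beta-arrestin coupling in cells; 0% = agonist plus DMSO wells and 100% = wells without agonist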
EBI2 conf: EBI2 antagonist hit retest, beta-arrestin, confirmation, cell-based, single concentration, luminescence, 7a,25-OHC stimulation; 2,400 compounds, 29% hits; shares compounds with EBI2 block; inhibition, % at 5 µM; AID 651997, 2013; 7a,25-OHC antagonism;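 active = inhibition of at least 50%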
EBI2 ag: EBI2 agonist activity of antagonist hits, confirmation, counter-screen for EBI2 antagonist project, cell-based, single concentration, agonist mode, luminescence; EBI2-expressing cells, 60 min; 0% vehicle, 100% 7α,25-dihydroxycholesterol control; 2,400 tested, under 10 active; shares compounds with EBI2 block; activation, % at 5 µM;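 active = activation of at least 50%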
bGal counter: E. coli beta-galactosidase enzyme inhibition, confirmation, counter-screen for EBI2 antagonist project, biochemical, luminescence, single concentration. shares compounds with EBI2 block. purified beta-galactosidase, luminescent Galacton Star, 15 min. inhibition, % at 5 µM. 2,400 compounds, 1% hits. AID 652176, 2013;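 active = replicate-average signal at least 3 plate SD below neutral wells, shown as high inhibition, flagging enzyme-inhibiting false positives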;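 also: 0% = DMSO wells with enzyme and 100% = wells lacking enzyme; higher means stronger loss of beta-gal luminescence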
* hit, by the source's call; nt = not tested or not shown.

SMILES	CXCR6 inh	APJ antagonist	CCR6 antagonist	HTR2A ag	APJ agonist	EBI2 block	EBI2 conf	EBI2 ag	bGal counter
COc1ccc(/C=C2\SC(=Nc3ccccc3OC)NC2=O)cc1	9.2	9.7	9.8	-3.0	-4.8	1.1	nt	nt	nt
O=[N+]([O-])c1ccc(-c2cnc(SC(c3ccccc3)c3ccccc3)[nH]2)cc1	22.5	-1.5	26.8	-5.1	-1.8	49.0*	37.7	0.3	6.1
COc1ccc(-c2c(NC(=O)c3ccco3)n(-c3ccccc3)nc(C)c2=O)cc1	-2.8	6.8	9.0	6.6	1.1	-3.4	nt	nt	nt
Cc1ccc(S(=O)(=O)N2[C@@H](c3cccc(Cl)c3)C(C(=O)OC(C)(C)C)=CC[C@H]2c2ccc(C(C)C)cc2)cc1	2.9	nt	nt	0.3	nt	-5.7	nt	nt	nt
Cc1c(C(=O)N2CCN(c3ncccn3)CC2)oc2ccc(Cl)cc12	-7.0	-2.4	7.8	7.2	-3.2	56.1*	46.7	0.2	1.2
Cc1ccc(CNC(=O)c2ccc(N3CCC4(CC3)CC(c3cccc(Br)c3)=NO4)c(N)c2)cc1	-1.2	9.4	-3.9	-0.4	-1.1	27.2	nt	nt	nt
COc1ccc(OC)c(C2=Nn3c(nnc3-c3cccc(OC(C)C)c3)SC2)c1	17.7	-8.1	20.4	2.6	-5.7	46.0*	35.0	0.8	-1.7
CCOC(=O)/C(=C\c1ccc(N2CCC(c3ccccc3)=N2)cc1)C(C)=O	10.6	nt	18.2	1.3	nt	47.9*	53.4*	0.0	3.4
O=C(Nc1ccc(Oc2ccccc2)nc1)C1CCCCN1Cc1cccc(OCCO)c1 (stereo not given)	-11.2	-49.2	14.6	5.6	-1.0	62.5*	57.8*	1.5	0.6
O=Cc1cn(-c2ccccc2)nc1-c1ccccc1	2.9	2.8	-9.9	-2.5	1.4	-13.6	nt	nt	nt
Cc1[nH]c(-c2ccc(F)cc2)cc1C(=O)N1CCN(c2ccccc2)CC1	-12.2	19.2	1.3	-12.3	3.4	86.0*	63.0*	-0.7	-20.5
CC1(C(=O)NS(=O)(=O)c2ccc3c(c2)CCO3)CCN1C(=O)C1(c2ccc(Cl)cc2)CCC1 (stereo not given)	-16.4	nt	nt	4.8	nt	-1.8	nt	nt	nt
O=C(Nc1ccccc1)N1CCC(c2nc(-c3ccc(S(=O)(=O)N4CCOCC4)cc3)no2)CC1	-1.4	16.0	0.1	1.4	-4.1	44.7*	27.2	0.0	11.0
O=C(Nc1cccc(C(F)(F)F)c1)N1CCC(c2nc(-c3ccc(F)cc3)no2)CC1	-22.2	-29.6	-2.9	-3.2	-3.2	42.5*	6.4	-0.9	-10.7
O=C(Nc1ccccc1)N1CCCC(c2nc(-c3ccc(F)cc3)no2)C1 (stereo not given)	-10.4	-2.4	-6.0	-1.5	1.7	6.1	nt	nt	nt
CC1(C(=O)NCc2ccccc2)CCC(=O)N1CCCn1ccnc1 (stereo not given)	0.0	nt	nt	0.6	nt	3.2	nt	nt	nt
Cc1ccc2nc(-c3cccc(Br)c3)c(Cc3ccccn3)n2c1	3.0	nt	nt	10.3	nt	-7.8	nt	nt	nt
COc1cccc(CN(C)C(=O)Cc2c[nH]c3ccccc23)c1OC	4.5	7.5	6.7	-3.0	-3.2	6.4	nt	nt	nt
O=C(/C=C/[C@H]1O[C@@H](n2ccc(=O)[nH]c2=O)[C@H](O)[C@@H]1O)NCCN1CCOCC1	7.3	nt	nt	-2.4	nt	-3.5	nt	nt	nt
CCOc1ccc(NC(=O)CN2CCN(C3c4ccccc4-c4ccccc43)CC2)cc1	-7.4	2.5	4.4	-1.5	-4.0	67.5*	49.1	0.4	2.7
COC(=O)[C@@]12C[C@@H](CC(=O)N3CCOCC3)C(=O)N(Cc3ccc4c(c3)OCO4)C1=CCC(C)(C)C2	nt	nt	nt	-2.1	nt	-1.1	nt	nt	nt
CCc1noc(C)c1C(=O)NCCN1C(=O)S/C(=C\c2ccccc2F)C1=O	-1.9	nt	nt	2.4	nt	-5.2	nt	nt	nt
Cc1ccc(C2=NNC(=O)C(c3ccc(Cl)cc3)C2)cc1 (stereo not given)	4.0	-10.7	18.2	1.5	0.1	53.2*	39.8	0.3	8.7
Cc1ccc2nc(SCC(=O)Nc3ccc(F)c([N+](=O)[O-])c3)[nH]c2c1	-8.6	5.4	19.9	-1.7	-4.4	-16.1	nt	nt	nt
CN1CCN(C(=O)/C=C/c2cccc(Cl)c2)CC1	-2.3	3.8	18.8	-0.7	25.6	45.9*	9.8	-0.8	-5.2
SMILES	CXCR6 inh	APJ antagonist	CCR6 antagonist	HTR2A ag	APJ agonist	EBI2 block	EBI2 conf	EBI2 ag	bGal counter
COc1ccc(CCNC(=O)/C(C#N)=C/c2cccc(OCc3ccccc3)c2)cc1OC	-6.8	-25.6	8.0	-3.4	-2.5	52.8*	25.1	1.2	4.8
CCOC(=O)[C@]12CCCC=C1N(Cc1ccco1)C(=O)[C@H](CC(=O)NCCc1ccccc1OC)C2	1.2	nt	nt	2.2	nt	1.8	nt	nt	nt
CC(C)(C)c1nnc(N/N=C/c2ccccc2)n(N)c1=O	-2.0	2.3	12.4	7.4	1.2	76.8*	48.2	2.1	8.5
CNc1ccc(/C=C(\C#N)c2ccccn2)cc1[N+](=O)[O-]	6.2	3.0	9.0	-2.1	-3.5	4.6	nt	nt	nt
Cn1c(=NC(=O)C2CCN(S(=O)(=O)c3cccs3)CC2)sc2ccccc21	6.2	4.8	6.8	-0.2	0.3	56.7*	26.4	-0.7	-14.8
COc1ccc2oc(C(=O)N3CCN(C/C=C/c4ccccc4)CC3)c(C)c2c1	4.7	2.7	5.7	-4.4	2.7	46.1*	29.7	0.1	-10.6
Cc1ccccc1CN1C(=O)CN(S(C)(=O)=O)CC1(C)C(=O)Nc1ccc2c(c1)OCCO2 (stereo not given)	nt	nt	nt	1.5	nt	-4.5	nt	nt	nt
COc1ccc(CNc2ccc(-c3ccc(OC)cc3)nn2)cc1	9.8	7.5	-4.0	0.2	3.2	74.3*	38.9	0.3	3.9
CCN(CC(=O)NCc1ccc(Cl)cc1)C(=O)/C=C/c1ccc(C#N)cc1	-1.5	9.2	10.4	11.0	0.1	51.1*	33.9	0.4	6.9

Screening results: PubChem, several laboratories
